Results on four molecules are retold here after ChEMBL document CHEMBL1154093, “New azoles with potent antifungal activity: design, synthesis and molecular docking” (2009).

Values after ≈ are worked out from the molar mass of the structure shown. Active and inactive are the calls of the source. The rule behind the calls is not given here.

The subject of one test is Nannizzia gypsea. Put plainly: Antifungal activity against Microsporum gypseum after 7 days by serial dilution method. The class given is functional. The following applies: 168 h. The gist of the method: (§1)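 Dermatophytes (ATCC or clinical isolates) were tested by NCCLS serial dilution in RPMI 1640 with 0.165 M MOPS, incubated at 28 °C and read at 7 days. Compounds were taken up in DMSO and diluted in medium. MIC was the lowest concentration reducing turbidity by at least 80% relative to the drug-free growth control.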

The subject of another test is Trichophyton rubrum. Put plainly: Antifungal activity against Trichophyton rubrum after 7 days by serial dilution method. It counts as functional. The following applies: 168 h. The gist of the method:
as §1

A further test deals with Aspergillus fumigatus. The test can be described thus: Antifungal activity against Aspergillus fumigatus after 7 days by serial dilution method. The class given is functional. Particulars: 168 h. In short, it runs like this: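 Filamentous fungus (ATCC or clinical isolate) was tested by NCCLS microdilution in MOPS-buffered (0.165 M) RPMI 1640. Compounds were dissolved in DMSO and serially diluted in medium, and growth was scored at 7 days. MIC was the lowest concentration producing ≥80% inhibition of turbidity compared with the untreated control.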

The subject of test [1] is Candida albicans. The test can be described thus: Antifungal activity against Candida albicans after 24 hrs by serial dilution method. It counts as functional. In short, it runs like this: (§2)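 NCCLS broth microdilution in RPMI 1640 buffered with 0.165 M MOPS, with strains from ATCC or clinical isolates. Compounds were dissolved in DMSO and serially diluted in medium. Yeasts were incubated at 35 °C and read at 24 h for Candida or 72 h for C. neoformans. MIC was the lowest concentration giving ≥80% turbidity inhibition versus the growth control.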

The test system of test [2] is Candida albicans. The test can be described thus: Antifungal activity against multidrug-resistant Candida albicans after 24 hrs by serial dilution method. It counts as functional. The gist of the method:
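Broth serial dilution in 96-well plates per NCCLS recommendations; RPMI 1640 buffered with 0.165 M MOPS as medium. Compounds dissolved in DMSO, serially diluted in growth medium. Strains from ATCC or clinical isolates. Yeasts incubated at 35 °C, read at 24 h for Candida. MIC = lowest concentration giving turbidity at or below 80% inhibition versus growth control.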

Another test has as its system Candida parapsilosis. Put plainly: Antifungal activity against Candida parapsilosis after 24 hrs by serial dilution method. It counts as functional, organism-based. The gist of the method: as §2
Another test relates to Cryptococcus neoformans. Put plainly: Antifungal activity against Cryptococcus neoformans after 72 hrs by serial dilution method. It counts as functional. The gist of the method:
as §2

In another test the test system is Candida tropicalis. The test can be described thus: Antifungal activity against Candida tropicalis after 24 hrs by serial dilution method. It counts as functional. The gist of the method: as §2

What is called MIC80 is the lowest concentration that inhibits either 80% of growth or 80% of the strains tested, depending on the study. The low end stands for higher susceptibility, the high end for lower susceptibility.

Regarding `Nc1ccccc1OCCCN1CCN(CC(O)(Cn2cncn2)c2ccc(F)cc2F)CC1` (racemic), the MIC80 against Nannizzia gypsea is 16 µg/mL (≈ 33.9 µM); against Trichophyton rubrum, 1 µg/mL (≈ 2.12 µM); in the test on Aspergillus fumigatus, 64 µg/mL (≈ 135 µM); against Candida albicans [1], 0.25 µg/mL (≈ 0.529 µM); with Candida albicans [2], 0.5 µg/mL (≈ 1.06 µM); in the test with Cryptococcus neoformans, 4 µg/mL (≈ 8.46 µM). Also, in the test with Candida tropicalis, the MIC80 was found to be 0.25 µg/mL (≈ 0.529 µM). In the test on Candida parapsilosis, the result was Active.
Regarding `OC(CN1CCN(CCCOc2ccccc2Cl)CC1)(Cn1cncn1)c1ccc(F)cc1F` (racemic), the MIC80 against Nannizzia gypsea is 1 µg/mL (≈ 2.03 µM); with Trichophyton rubrum, 0.25 µg/mL (≈ 0.508 µM); in the test on Aspergillus fumigatus, 32 µg/mL (≈ 65 µM); against Candida albicans [1], 0.0625 µg/mL (≈ 0.127 µM); against Candida albicans [2] it was 16 µg/mL (≈ 32.5 µM); in the test with Cryptococcus neoformans, 1 µg/mL (≈ 2.03 µM). In the test on Candida tropicalis, this molecule came in with an MIC80 of 0.0625 µg/mL (≈ 0.127 µM). The outcome in the test on Candida parapsilosis was Active.
Consider `OC(Cn1cncn1)(Cn1cncn1)c1ccc(F)cc1F` [FLUCONAZOLE], for which the MIC80 in the test on Nannizzia gypsea is 16 µg/mL (≈ 52.2 µM); in the test on Trichophyton rubrum, 4 µg/mL (≈ 13.1 µM); with Aspergillus fumigatus, > 64 µg/mL; in the test with Candida albicans [1], 1 µg/mL (≈ 3.27 µM); in the test on Candida albicans [2], > 64 µg/mL; against Cryptococcus neoformans, 1 µg/mL (≈ 3.27 µM). In the test with Candida tropicalis, this molecule gave an MIC80 of 1 µg/mL (≈ 3.27 µM). Besides, in the test with Candida parapsilosis, the result was Active.
Take `OC(CN1CCN(CCCOc2ccc(Cl)cc2)CC1)(Cn1cncn1)c1ccc(F)cc1F` (racemic): the MIC80 in the test with Nannizzia gypsea amounted to 0.25 µg/mL (≈ 0.508 µM); against Trichophyton rubrum, 0.0156 µg/mL (≈ 0.0317 µM); with Aspergillus fumigatus, 4 µg/mL (≈ 8.13 µM); against Candida albicans [1], 0.0156 µg/mL (≈ 0.0317 µM); against Candida albicans [2], 0.125 µg/mL (≈ 0.254 µM); against Cryptococcus neoformans, 0.25 µg/mL (≈ 0.508 µM). The molecule also displayed an MIC80 with Candida tropicalis of 0.0156 µg/mL (≈ 0.0317 µM). In addition, the outcome in the test with Candida parapsilosis was Active.
